{"source": "ChEMBL document CHEMBL4177589", "about": "“In silico analysis and in vitro evaluation of immunogenic and immunomodulatory properties of promiscuous peptides derived from Leishmania infantum eukaryotic initiation factor” (2017)", "key": {"Splenocyte": {"test_system": "Splenocyte", "assay": "Induction of cell proliferation in splenocytes isolated from BALB/c mouse infected with Leishmania major MRHO/SU/59/P, zymodeme LV39 assessed as increase in [3H]-thymidine incorporation at 1 to 10 ug/ml […] and measured after 18 hrs by liquid scintillation counter method", "type": "functional, cell-based", "in_short": "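Female BALB/c mice were infected subcutaneously with 2×10^6 stationary-phase L. major promastigotes. Splenocytes were taken one month later and plated in triplicate at 2×10^6 cells/mL with peptide at 1, 5 or 10. Cultures ran 96 h at 37°C, 5% CO2, with 3H-thymidine (2 µCi/mL) added for the last 18 h and read by scintillation. The result is Δcpm against medium wells; Δcpm >2000 with SI >2 counted as positive.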"}, "BMDC [1]": {"test_system": "BMDC", "assay": "Immunomodulatory activity in LPS stimulated BALB/c mouse bone marrow-derived dendritic cells assessed as increase in IL-12 level at 10 ug/ml after 24 hrs by FACS analysis (reference value: 44%)", "type": "functional"}, "BMDC [2]": {"test_system": "BMDC", "assay": "Immunomodulatory activity in […] mouse bone marrow-derived dendritic cells assessed as up-regulation of co-stimulatory molecules at 10 ug/ml after 24 hrs by FACS analysis", "type": "functional, cell-based"}, "BMDC [3]": {"test_system": "BMDC", "assay": "Immunomodulatory activity in LPS stimulated BALB/c mouse bone marrow-derived dendritic cells assessed as increase in IFN-gamma level at 10 ug/ml after 24 hrs by FACS analysis (reference value: 20%)", "type": "functional"}, "BMDC [4]": {"test_system": "BMDC", "assay": "Immunomodulatory activity in LPS stimulated BALB/c mouse bone marrow-derived dendritic cells assessed as increase in IL-4 level at 10 ug/ml after 24 hrs by FACS analysis (reference value: 48%)", "type": "functional"}, "BMDC [5]": {"test_system": "BMDC", "assay": "Immunomodulatory activity in LPS stimulated BALB/c mouse bone marrow-derived dendritic cells assessed as increase in IL-10 level at 10 ug/ml after 24 hrs by FACS analysis (reference value: 27%)", "type": "functional"}, "BMDC [6]": {"test_system": "BMDC", "assay": "Immunomodulatory activity in […] mouse bone marrow-derived dendritic cells assessed as increase in IL-12 level at 10 ug/ml after 24 hrs by FACS analysis", "type": "functional, cell-based"}, "BMDC [7]": {"test_system": "BMDC", "assay": "Immunomodulatory activity in […] mouse bone marrow-derived dendritic cells assessed as increase in IL-10 level at 10 ug/ml after 24 hrs by FACS analysis", "type": "functional, cell-based"}, "BMDC [8]": {"test_system": "BMDC", "assay": "Immunomodulatory activity in LPS stimulated BALB/c mouse bone marrow-derived dendritic cells assessed as up-regulation of TNF-alpha mRNA expression at 10 ug/ml after 2 to 12 hrs by qPCR analysis", "type": "functional, cell-based", "in_short": "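Day-9 BM-DCs (5×10^6 per group) were cultured with peptide for 2, 6 and 12 h, with LPS and medium controls. TNF-α mRNA was measured by RT and semi-quantitative PCR, and products were run on 2% agarose gels. Band densitometry was normalised to β-actin and given as arbitrary units, from three independent experiments.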"}, "BMDC [9]": {"test_system": "BMDC", "assay": "Immunomodulatory activity in LPS stimulated BALB/c mouse bone marrow-derived dendritic cells assessed as increase in surface CD80 expression at 10 ug/ml after 24 hrs by FACS analysis (reference value: 26%)"}, "BMDC [10]": {"test_system": "BMDC", "assay": "Immunomodulatory activity in LPS stimulated BALB/c mouse bone marrow-derived dendritic cells assessed as increase in surface CD86 expression at 10 ug/ml after 24 hrs by FACS analysis (reference value: 58%)"}}, "note": "The source made the active and inactive calls. No cut-off for these calls is given here.", "data": [{"substance": "H-FLDDQPGVRPIPSFDDM-OH", "values": [{"measurement": "Activity", "setting": "Splenocyte", "result": "Active"}, {"measurement": "Activity", "setting": "BMDC [1]", "result": "inactive"}]}, {"substance": "H-IQQRAIAPFTRGGDII-OH", "values": [{"measurement": "Activity", "setting": "Splenocyte", "result": "Active"}, {"measurement": "Activity", "setting": "BMDC [2]", "result": "Active"}, {"measurement": "Activity", "setting": "BMDC [1]", "result": 65, "unit": "%"}, {"measurement": "Activity", "setting": "BMDC [3]", "result": 40, "unit": "%"}, {"measurement": "Activity", "setting": "BMDC [4]", "result": 64, "unit": "%"}, {"measurement": "Activity", "setting": "BMDC [5]", "result": 43, "unit": "%"}, {"measurement": "Activity", "setting": "BMDC [6]", "result": "Active"}, {"measurement": "Activity", "setting": "BMDC [7]", "result": "Active"}, {"measurement": "Activity", "setting": "BMDC [8]", "result": "Active"}, {"measurement": "Activity", "setting": "BMDC [9]", "result": 43, "unit": "%"}, {"measurement": "Activity", "setting": "BMDC [10]", "result": 77, "unit": "%"}]}, {"substance": "H-KPSSIQQRAIAPFTRGG-OH", "values": [{"measurement": "Activity", "setting": "Splenocyte", "result": "Active"}, {"measurement": "Activity", "setting": "BMDC [1]", "result": "inactive"}]}, {"substance": "H-PKDIQVALFSATMPEEVL-OH", "values": [{"measurement": "Activity", "setting": "Splenocyte", "result": "Active"}, {"measurement": "Activity", "setting": "BMDC [1]", "result": "inactive"}]}, {"substance": "H-TRELALQTAEVISRIGE-OH", "values": [{"measurement": "Activity", "setting": "Splenocyte", "result": "Active"}, {"measurement": "Activity", "setting": "BMDC [1]", "result": "inactive"}]}]}
